Experimental data taken from ChEMBL document CHEMBL1123083, “Synthesis and antiherpetic activity of (S)-, (R)-, and (+/-)-9-[(2,3-dihydroxy-1-propoxy)methyl]guanine, linear isomers of 2'-nor-2'-deoxyguanosine” (J Med Chem, 1985).
In brackets after ≈: the same amount, converted by molar mass. Activity calls are given as the source filed them. The calls are words filed in the database; no cut-off is given here.

Key:
[1] = tested on: Human alphaherpesvirus 1; assay: Efficacy was evaluated against Oraficial HSV-1 infection in mice with lesions administered orally at a dose 50 mg/kg per day.; type: ADME, organism-based; design: route oral; conditions: mouse, in vivo, po
Method in brief: (§1)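 HSV-1 strain S inoculated in the orofacial area of mice as previously described. Half-daily doses given by gavage 8 h apart, starting 3 h after infection, for 7 days. On day 7 after infection, mice with lesions per group and average lesion score were recorded (95% confidence interval). Significance was judged against placebo-treated infected mice (p < 0.05).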

[2] = tested on: Human alphaherpesvirus 1; assay: Efficacy was evaluated against Oraficial HSV-1 infection in mice with lesions administered orally at a dose 12.5 mg/kg per day; Tested mice 10; type: organism-based; design: route oral; conditions: mouse, in vivo, po; method in brief: as §1
[3] = tested on: Human alphaherpesvirus 1; assay: Efficacy was evaluated against Systemic HSV-1 infection in mice at a daily dose of 3.1 mg/kg administered orally.; type: ADME, organism-based; design: dose 3.1 mg/kg; conditions: mouse, in vivo, po
Method in brief: (§2)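 Mixed-sex ICR/Ha mice (10–20 g) were infected intraperitoneally with 50–100 LD50 of HSV-1 Schooler. Oral dosing of 0.1 mL twice daily for 7 days began immediately after infection. Groups were of about 10 mice. Deaths were recorded daily for 15 days, giving survivors/total and mean survival time with 95% CI. Significance was judged against placebo-treated infected mice using transformed survival times.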

[4] = tested on: Human alphaherpesvirus 1; assay: Efficacy was evaluated against Oraficial HSV-1 infection in mice with lesions administered orally at a dose 50 mg/kg per day; Tested mice 10; type: organism-based; design: route oral; conditions: mouse, in vivo, po; method in brief: as §1
[5] = tested on: Human alphaherpesvirus 1; assay: Efficacy was evaluated against Oraficial HSV-1 infection in mice with lesions administered topically at a dose 1 mg/kg per day; Tested mice 10; type: ADME, organism-based; conditions: mouse, in vivo
Method in brief: (§3)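 Mice were infected orofacially with HSV-1 strain S. Each treatment was 10 μL of compound at the stated percent concentration in a hydroalcoholic vehicle. Application began 3 h after infection and was repeated at 3-h intervals: three treatments on day 1 and four on each of the next 2 days. Lesion incidence and average lesion score were read on day 7 (95% CI). Significance was judged against placebo (p < 0.05).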

[6] = tested on: Human alphaherpesvirus 1; assay: Efficacy was evaluated against Oraficial HSV-1 infection in mice with lesions administered orally at a dose 3.1 mg/kg per day; Tested mice 10; type: organism-based; design: route oral; conditions: mouse, in vivo, po; method in brief: as §1
[7] = tested on: Human alphaherpesvirus 1; assay: Efficacy was evaluated against Oraficial HSV-1 infection in mice with lesions administered orally at a dose 0.8 mg/kg per day.; type: ADME, organism-based; design: route oral; conditions: mouse, in vivo, po; method in brief: as §1
[8] = tested on: Human alphaherpesvirus 2; assay: In vitro anti viral activity tested against HSV-2(Curtis) virus on Rabbit kidney cell cultures; 1-3; type: functional; conditions: Human alphaherpesvirus 2, kidney; read-out: ED50 (the source's name)
Method in brief: (§4)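 Confluent primary rabbit kidney monolayers were preincubated with serial drug dilutions in EMEM with 2% fetal calf serum and neomycin. They were then challenged with about 10 TCID50 of HSV-1 Schooler or HSV-2 Curtis and incubated at 37 °C. Cytopathology was scored on day 5. ED50 is the concentration preventing cytopathology in half of the infected cultures.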

[9] = tested on: Human alphaherpesvirus 1; assay: Efficacy was evaluated against Systemic HSV-1 infection in mice at a daily dose of 12.5 mg/kg administered subcutaneously.; type: ADME, organism-based; design: dose 12.5 mg/kg, route subcutaneous; conditions: mouse, in vivo, sc
Method in brief: (§5)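 ICR/Ha mice (10–20 g, mixed sex) were infected intraperitoneally with 50–100 LD50 of HSV-1 Schooler. Subcutaneous dosing of 0.1 mL twice daily for 4 days started immediately after infection. Groups were of about 10 mice. Survival was recorded daily for 15 days and reported as survivors/total and mean survival time (95% CI). Transformed survival times were compared with placebo-treated infected mice (p < 0.05).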

[10] = tested on: Human alphaherpesvirus 1; assay: Efficacy was evaluated against Oraficial HSV-1 infection in mice with lesions administered orally at dose 0.8 mg/kg per day; Tested mice 10; type: ADME, organism-based; design: route oral; conditions: mouse, in vivo, po; method in brief: as §1
[11] = tested on: Human alphaherpesvirus 1; assay: In vitro anti viral activity tested against HSV-1(Schooler) virus on Rabbit kidney cell cultures; 0.5-1.5; type: functional; conditions: Human alphaherpesvirus 1, kidney; read-out: ED50 (the source's name); method in brief: as §4
[12] = tested on: DNA polymerase (Homo sapiens); assay: Evaluated for DNA polymerase inhibition activity against HeLa cells.
[13] = tested on: Human alphaherpesvirus 1; assay: Efficacy was evaluated against Systemic HSV-1 infection in mice at a daily dose of 0.8 mg/kg administered subcutaneously; Tested mice 10; type: organism-based; design: dose 0.8 mg/kg, route subcutaneous; conditions: mouse, in vivo, sc; method in brief: as §5
[14] = tested on: Human alphaherpesvirus 1; assay: Efficacy was evaluated against Systemic HSV-1 infection in mice at a daily dose of 12.5 mg/kg administered orally; Tested mice 9; type: organism-based; design: dose 12.5 mg/kg; conditions: mouse, in vivo, po; method in brief: as §2
[15] = tested on: Human alphaherpesvirus 1; assay: Efficacy was evaluated against Oraficial HSV-1 infection in mice with lesions administered topically at a dose 0.25 mg/kg per day.; type: ADME, organism-based; conditions: mouse, in vivo; method in brief: as §3
[16] = tested on: Human alphaherpesvirus 1; assay: Efficacy was evaluated against Systemic HSV-1 infection in mice at a daily dose of 3.1 mg/kg administered orally; Tested mice 10; type: organism-based; design: dose 3.1 mg/kg; conditions: mouse, in vivo, po; method in brief: as §2
[17] = tested on: Human alphaherpesvirus 1; assay: Efficacy was evaluated against Oraficial HSV-1 infection in mice with lesions administered topically at a dose 0.02 mg/kg per day; Tested mice 10; type: ADME, organism-based; conditions: mouse, in vivo; method in brief: as §3
[18] = tested on: Human alphaherpesvirus 1; assay: Efficacy was evaluated against Oraficial HSV-1 infection in mice with lesions administered topically at a dose 0.06 mg/kg per day; Tested mice 10; type: ADME, organism-based; conditions: mouse, in vivo; method in brief: as §3
[19] = tested on: Human alphaherpesvirus 1; assay: Efficacy was evaluated against Oraficial HSV-1 infection in mice with lesions administered topically at a dose 0.25 mg/kg per day; Tested mice 10; type: ADME, organism-based; conditions: mouse, in vivo; method in brief: as §3
[20] = tested on: Human alphaherpesvirus 1; assay: Efficacy was evaluated against Oraficial HSV-1 infection in mice with lesions administered topically at a dose 1 mg/kg per day.; type: ADME, organism-based; conditions: mouse, in vivo; method in brief: as §3
[21] = tested on: Human alphaherpesvirus 1; assay: Efficacy was evaluated against Systemic HSV-1 infection in mice at a daily dose of 3.1 mg/kg administered subcutaneously.; type: ADME, organism-based; design: dose 3.1 mg/kg, route subcutaneous; conditions: mouse, in vivo, sc; method in brief: as §5
[22] = tested on: Human alphaherpesvirus 1; assay: Efficacy was evaluated against Systemic HSV-1 infection in mice at a daily dose of 12.5 mg/kg administered orally.; type: ADME, organism-based; design: dose 12.5 mg/kg; conditions: mouse, in vivo, po; method in brief: as §2
[23] = tested on: Human alphaherpesvirus 1; assay: Efficacy was evaluated against Systemic HSV-1 infection in mice at a daily dose of 50 mg/kg administered orally.; type: ADME, organism-based; design: dose 50 mg/kg; conditions: mouse, in vivo, po; method in brief: as §2
[24] = tested on: Human alphaherpesvirus 1; assay: Efficacy was evaluated against Systemic HSV-1 infection in mice at a daily dose of 50 mg/kg administered orally; Tested mice 10; type: organism-based; design: dose 50 mg/kg; conditions: mouse, in vivo, po; method in brief: as §2
[25] = tested on: Human alphaherpesvirus 1; assay: Efficacy was evaluated against Systemic HSV-1 infection in mice at a daily dose of 3.1 mg/kg administered subcutaneously; Tested mice 10; type: ADME, organism-based; design: dose 3.1 mg/kg, route subcutaneous; conditions: mouse, in vivo, sc; method in brief: as §5
[26] = tested on: Human alphaherpesvirus 1; assay: Efficacy was evaluated against Systemic HSV-1 infection in mice at a daily dose of 0.8 mg/kg administered subcutaneously.; type: ADME, organism-based; design: dose 0.8 mg/kg, route subcutaneous; conditions: mouse, in vivo, sc; method in brief: as §5
[27] = tested on: Human alphaherpesvirus 1; assay: Evaluated for DNA polymerase inhibition activity against herpes simplex virus-1 (HSV-1); type: functional
Method in brief: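 Step II mixture supplied the phosphorylated test material. Step I: compound with HSV-1 thymidine kinase, 4 h, 37 °C. Step II: then HSV-1-infected HeLa crude extract plus GMP kinase, overnight, 30 °C. A 20 μL sample went to a 1 h, 37 °C DNA polymerase assay at pH 8 with activated salmon sperm DNA, 0.05 mM each dNTP ([³H]dTTP) and infected HeLa extract. (NH₄)₂SO₄ 0.1 M was present for the viral enzyme and omitted for the cellular polymerases. Read-out: TCA-precipitable radioactivity.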

[28] = tested on: Human alphaherpesvirus 1; assay: Efficacy was evaluated against Oraficial HSV-1 infection in mice with lesions administered topically at a dose 0.06 mg/kg per day.; type: ADME, organism-based; conditions: mouse, in vivo; method in brief: as §3
[29] = tested on: Human alphaherpesvirus 1; assay: Efficacy was evaluated against Oraficial HSV-1 infection in mice with lesions administered topically at a dose 0.02 mg/kg per day.; type: ADME, organism-based; conditions: mouse, in vivo; method in brief: as §3
[30] = tested on: Human alphaherpesvirus 1; assay: Efficacy was evaluated against Oraficial HSV-1 infection in mice with lesions administered orally at a dose 12.5 mg/kg per day.; type: ADME, organism-based; design: route oral; conditions: mouse, in vivo, po; method in brief: as §1
[31] = tested on: Human alphaherpesvirus 1; assay: Efficacy was evaluated against Systemic HSV-1 infection in mice at a daily dose of 12.5 mg/kg administered subcutaneously; Tested mice 10; type: organism-based; design: dose 12.5 mg/kg, route subcutaneous; conditions: mouse, in vivo, sc; method in brief: as §5
[32] = tested on: Human betaherpesvirus 5; assay: In vitro anti viral activity tested against HCMV(AD169) virus on MRC-5 cell monolayers; NA=Not active at 25 ug/mL; type: functional, organism-based; conditions: MRC5
Method in brief: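 MRC-5 monolayers were infected with HCMV AD169 for 1 h at 37 °C. Compound diluted in maintenance medium was then added and incubation continued for 7 days at 37 °C. Monolayers were stained and plaques counted. ED50 is the concentration reducing plaque number by 50%.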

In the case of `Nc1nc(O)c2ncn(COCC(O)CO)c2n1` (single isomer, unassigned; form 2) [listing 1 of 2 here], the Average lesion score [1] is reported as 0.15, the Mice with lesions [2] is reported as 5 and the Average survival [3] is reported as 6.9 days. The Mice with lesions [4] was 1, the Mice with lesions [5] was 2 and the Mice with lesions [6] was 8. For the same compound, the Average lesion score [7] was 3.45, the EC50 [8] was 1 µg/mL (≈ 3.92 µM) and the Average survival [9] was 10.7 days. For the same compound, the Mice with lesions [10] was 9, the EC50 [11] was 0.5 µg/mL (≈ 1.96 µM) and the Inhibition [12] was 10%. The Survivors [13] was 0, the Survivors [14] was 0 and the Average lesion score [15] was 1.35. For the same compound, the Survivors [16] was 0, the Mice with lesions [17] was 9 and the Mice with lesions [18] was 6. The Mice with lesions [19] was 5, the Average lesion score [20] was 0.4 and the Average survival [21] was 7.6 days. It also gave an Average survival [22] of 8.1 days, an Average survival [23] of 12.9 days and a Survivors [24] of 3. It also gave a Survivors [25] of 1, an Average survival [26] of 6.7 days and an Inhibition [27] of 57%. The Average lesion score [28] was 1.4, the Average lesion score [29] was 2.75 and the Average lesion score [30] was 0.75. It also gave a Survivors [31] of 4.

`Nc1nc(O)c2ncn(COCC(O)CO)c2n1` (single isomer, unassigned; form 2) [listing 2 of 2 here] was tested, and the ED50 [32] was “inactive”.
